Source: ChEMBL document CHEMBL2434932, “Design, synthesis and biological evaluation of a novel class of potent TGR5 agonists based on a 4-phenyl pyridine scaffold” (Eur J Med Chem, 2013)
Active and inactive are the calls of the source. The rule behind the calls is not given here.

tested on: not listed separately; assay: MRT (0 to t) in Sprague-Dawley rat at 5 mg/kg, po; format: ADME, organism-based; parameters: dose 5 mg/kg, route oral; conditions: in vivo
Outline: (§1)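 Male SD rats, n = 6 per group, dosed orally at 5 mg/kg as a 0.25% CMC-Na formulation. PK parameters were derived by non-compartmental analysis and are reported as mean ± SD.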

MRT last [h]	Structure (SMILES)
2.6	N#CC(NCc1cnccc1-c1ccccc1F)c1cc(C(F)(F)F)cc(C(F)(F)F)c1 (racemic)

tested on: not listed separately; assay: Half life in Sprague-Dawley rat at 5 mg/kg, po; format: ADME, organism-based; parameters: dose 5 mg/kg, route oral; conditions: in vivo; outline: as §1

half-life [h]	Structure (SMILES)
2.3	N#CC(NCc1cnccc1-c1ccccc1F)c1cc(C(F)(F)F)cc(C(F)(F)F)c1 (racemic)

target: T1, G-protein coupled bile acid receptor 1 (Homo sapiens) (UniProt Q8TDU6); assay: Agonist activity at human TGR5 expressed in HEK293 cells assessed CRE-induced luciferase activity at 10 uM after 5.5 hrs by reporter gene assay; format: functional, cell-based; conditions: not given
T1 sequence (whole entry): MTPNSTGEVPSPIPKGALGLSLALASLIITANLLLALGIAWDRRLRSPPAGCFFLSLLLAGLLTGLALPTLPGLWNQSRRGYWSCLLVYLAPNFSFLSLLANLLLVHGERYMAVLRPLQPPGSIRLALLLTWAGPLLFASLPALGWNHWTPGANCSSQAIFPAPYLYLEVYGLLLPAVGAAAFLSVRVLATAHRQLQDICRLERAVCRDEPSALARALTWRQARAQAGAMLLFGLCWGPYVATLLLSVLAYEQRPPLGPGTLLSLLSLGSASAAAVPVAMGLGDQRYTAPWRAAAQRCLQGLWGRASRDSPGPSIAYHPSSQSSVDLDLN

Activity [%]	Structure (SMILES)
18	CCOc1nccc(-c2ccccc2F)c1CNS(=O)(=O)c1cc(C(F)(F)F)cc(C(F)(F)F)c1
19	O=C(C1CCCCC1)N(Cc1cc(C(F)(F)F)cc(C(F)(F)F)c1)Cc1cnccc1-c1ccccc1
18	O=S(=O)(NCc1c(-c2ccccc2F)ccnc1-c1ccccc1)c1cc(C(F)(F)F)cc(C(F)(F)F)c1
46	O=C(NCc1cnccc1-c1ccccc1F)c1cc(C(F)(F)F)cc(C(F)(F)F)c1
1	NCc1cnccc1-c1ccccc1F
16	O=C(O)C(NCc1cnccc1-c1ccccc1F)c1cc(C(F)(F)F)cc(C(F)(F)F)c1 (centres undefined)

tested on: not listed separately; assay: MRT (0 to infinity) in Sprague-Dawley rat at 5 mg/kg, po; format: ADME, organism-based; parameters: dose 5 mg/kg, route oral; conditions: in vivo; outline: as §1

MRT inf [h]	Structure (SMILES)
3.6	N#CC(NCc1cnccc1-c1ccccc1F)c1cc(C(F)(F)F)cc(C(F)(F)F)c1 (racemic)

target: T2, G-protein coupled bile acid receptor 1 (Homo sapiens, UniProt Q8TDU6); assay: Agonist activity at human TGR5 expressed in HEK293 cells assessed CRE-induced luciferase activity after 5.5 hrs by reporter gene assay; format: functional, cell-based; conditions: not given
T2 sequence (Q8TDU6 whole entry): T1 sequence (whole entry)

EC50 [µM]	Structure (SMILES)
0.032	O=C(c1ccco1)N(Cc1cnccc1-c1ccccc1F)S(=O)(=O)c1cc(C(F)(F)F)cc(C(F)(F)F)c1
0.051	N#CC(NCc1cnccc1-c1c(F)cccc1F)c1cc(C(F)(F)F)cc(C(F)(F)F)c1 (racemic)
0.458	Fc1ccccc1-c1ccncc1CNCc1cc(C(F)(F)F)cc(C(F)(F)F)c1
0.031	O=C(c1ccccc1)N(Cc1cnccc1-c1ccccc1F)S(=O)(=O)c1cc(C(F)(F)F)cc(C(F)(F)F)c1
0.061	N#CC(NCc1cnccc1-c1ccccc1)c1cc(C(F)(F)F)cc(C(F)(F)F)c1 (racemic)
0.44	COC(=O)C(NCc1cnccc1-c1ccccc1F)c1cc(C(F)(F)F)cc(C(F)(F)F)c1 (centres undefined)
0.58	FC(F)(F)c1cc(CNCc2cnccc2-c2ccccc2)cc(C(F)(F)F)c1
2.1	O=S(=O)(c1cc(C(F)(F)F)cc(C(F)(F)F)c1)N(Cc1ccccc1)Cc1cnccc1-c1ccccc1F
0.26	O=C(c1cccs1)N(Cc1cc(C(F)(F)F)cc(C(F)(F)F)c1)Cc1cnccc1-c1ccccc1
0.063	O=S(=O)(NCc1cnccc1-c1ccccc1F)c1cc(C(F)(F)F)cc(C(F)(F)F)c1
0.31	CC(c1cc(C(F)(F)F)cc(C(F)(F)F)c1)N(Cc1cnccc1-c1ccccc1)C(=O)c1ccco1 (racemic)
0.035	N#CC(NCc1cnccc1-c1ccccc1F)c1cc(C(F)(F)F)cc(C(F)(F)F)c1 (racemic)

target: T3, G-protein coupled bile acid receptor 1 (Mus musculus) (UniProt Q80SS6); assay: Agonist activity at mouse TGR5 expressed in HEK293 cells assessed CRE-induced luciferase activity after 5.5 hrs by reporter gene assay relative to control; format: functional, cell-based; parameters: concentration or dose not given beside the values; conditions: not given
T3 sequence (whole entry): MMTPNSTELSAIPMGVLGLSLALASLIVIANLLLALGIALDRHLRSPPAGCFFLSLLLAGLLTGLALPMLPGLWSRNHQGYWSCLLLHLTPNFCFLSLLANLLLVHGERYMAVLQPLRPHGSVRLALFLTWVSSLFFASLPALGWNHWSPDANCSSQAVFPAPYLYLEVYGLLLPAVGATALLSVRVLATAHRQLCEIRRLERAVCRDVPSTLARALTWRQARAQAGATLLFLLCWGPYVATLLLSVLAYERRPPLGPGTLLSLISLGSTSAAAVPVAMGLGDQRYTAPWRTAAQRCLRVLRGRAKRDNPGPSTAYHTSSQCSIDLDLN
Outline: (§2)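 HEK293 cells were stably transfected with a human or mouse TGR5 expression plasmid plus a CRE-driven luciferase reporter (pGL4.29). Cells were seeded and incubated overnight in DMEM with 10% FBS at 37 °C in 5% CO2, then exposed in fresh medium to a range of test concentrations. Luciferase read-out. Max effect % was scaled from DMSO vehicle (0%) to the INT-777 reference (100%). EC50 was taken from at least two independent experiments at eight concentrations each, mean ± SD.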

Activity [%]	Structure (SMILES)
139	O=C(c1ccco1)N(Cc1cnccc1-c1ccccc1F)S(=O)(=O)c1cc(C(F)(F)F)cc(C(F)(F)F)c1
123	N#CC(NCc1cnccc1-c1c(F)cccc1F)c1cc(C(F)(F)F)cc(C(F)(F)F)c1 (racemic)
144	O=C(c1ccccc1)N(Cc1cnccc1-c1ccccc1F)S(=O)(=O)c1cc(C(F)(F)F)cc(C(F)(F)F)c1
120	N#CC(NCc1cnccc1-c1ccccc1)c1cc(C(F)(F)F)cc(C(F)(F)F)c1 (racemic)
127	O=C(c1cccs1)N(Cc1cc(C(F)(F)F)cc(C(F)(F)F)c1)Cc1cnccc1-c1ccccc1
148	O=S(=O)(NCc1cnccc1-c1ccccc1F)c1cc(C(F)(F)F)cc(C(F)(F)F)c1
119	CC(c1cc(C(F)(F)F)cc(C(F)(F)F)c1)N(Cc1cnccc1-c1ccccc1)C(=O)c1ccco1 (racemic)
121	N#CC(NCc1cnccc1-c1ccccc1F)c1cc(C(F)(F)F)cc(C(F)(F)F)c1 (racemic)

tested on: not listed separately; assay: Cmax in Sprague-Dawley rat at 5 mg/kg, po; format: ADME, organism-based; parameters: dose 5 mg/kg, route oral; conditions: in vivo; outline: as §1

Cmax [ng/mL]	Structure (SMILES)
16.3	N#CC(NCc1cnccc1-c1ccccc1F)c1cc(C(F)(F)F)cc(C(F)(F)F)c1 (racemic)

tested on: Mus musculus; assay: Antidiabetic activity in oral glucose loaded ICR mouse assessed as reduction of blood glucose AUC (0 to 120 mins) at 50 mg/kg, po; format: functional, organism-based; parameters: dose 50 mg/kg; conditions: not given
Outline: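 Male ICR mice were fasted overnight and dosed orally at 50 mg/kg in 0.25% CMC vehicle (n = 7–8 per group), 30 min before an oral glucose load of 4 g/kg. Tail-clip blood glucose was measured before dosing and at 0, 15, 30, 60 and 120 min after the load. AUC0–120 min was calculated by the trapezoidal rule using each animal's 0-min glucose as its baseline.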

Structure (SMILES)	Activity
N#CC(NCc1cnccc1-c1ccccc1F)c1cc(C(F)(F)F)cc(C(F)(F)F)c1 (racemic)	inactive

target: T4, G-protein coupled bile acid receptor 1 (Mus musculus, UniProt Q80SS6); assay: Agonist activity at mouse TGR5 expressed in HEK293 cells assessed CRE-induced luciferase activity after 5.5 hrs by reporter gene assay; format: functional, cell-based; conditions: not given
T4 sequence (Q80SS6 whole entry): T3 sequence (whole entry)
Outline: as §2, with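 “read-out.” for “read-out. Max effect % was scaled from DMSO vehicle (0%) to the INT-777 reference (100%).”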

EC50 [µM]	Structure (SMILES)
0.91	O=C(c1ccco1)N(Cc1cnccc1-c1ccccc1F)S(=O)(=O)c1cc(C(F)(F)F)cc(C(F)(F)F)c1
0.1	N#CC(NCc1cnccc1-c1c(F)cccc1F)c1cc(C(F)(F)F)cc(C(F)(F)F)c1 (racemic)
0.85	O=C(c1ccccc1)N(Cc1cnccc1-c1ccccc1F)S(=O)(=O)c1cc(C(F)(F)F)cc(C(F)(F)F)c1
0.37	N#CC(NCc1cnccc1-c1ccccc1)c1cc(C(F)(F)F)cc(C(F)(F)F)c1 (racemic)
0.3	O=C(c1cccs1)N(Cc1cc(C(F)(F)F)cc(C(F)(F)F)c1)Cc1cnccc1-c1ccccc1
0.82	O=S(=O)(NCc1cnccc1-c1ccccc1F)c1cc(C(F)(F)F)cc(C(F)(F)F)c1
1.18	CC(c1cc(C(F)(F)F)cc(C(F)(F)F)c1)N(Cc1cnccc1-c1ccccc1)C(=O)c1ccco1 (racemic)
0.15	N#CC(NCc1cnccc1-c1ccccc1F)c1cc(C(F)(F)F)cc(C(F)(F)F)c1 (racemic)

tested on: not listed separately; assay: AUC (0 to t) in Sprague-Dawley rat at 5 mg/kg, po; format: ADME, organism-based; parameters: dose 5 mg/kg, route oral; conditions: plasma; outline: as §1

AUC(0-t) [ng·h/mL]	Structure (SMILES)
49.1	N#CC(NCc1cnccc1-c1ccccc1F)c1cc(C(F)(F)F)cc(C(F)(F)F)c1 (racemic)

tested on: not listed separately; assay: Clearance in Sprague-Dawley rat at 5 mg/kg, po; format: ADME, organism-based; parameters: dose 5 mg/kg, route oral; conditions: in vivo; outline: as §1

CL/F [mL/min/kg]	Structure (SMILES)
1520	N#CC(NCc1cnccc1-c1ccccc1F)c1cc(C(F)(F)F)cc(C(F)(F)F)c1 (racemic)

tested on: Mus musculus; assay: Toxicity in oral glucose loaded ICR mouse assessed as effect on size of the gallbladder at 50 mg/kg, po; format: organism-based; parameters: dose 50 mg/kg, route oral; conditions: in vivo
Outline: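 Male ICR mice from the OGTT (oral dose 50 mg/kg in 0.25% CMC, n = 7–8 per group) were re-fed for 2 h after the test. The gallbladders were then ligated and removed. Gallbladder size was measured by vernier caliper. Bile weight was taken as the gross weight of gallbladder with bile minus the net gallbladder weight.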

Structure (SMILES)	Activity
N#CC(NCc1cnccc1-c1ccccc1F)c1cc(C(F)(F)F)cc(C(F)(F)F)c1 (racemic)	Non-toxic

tested on: not listed separately; assay: Tmax in Sprague-Dawley rat at 5 mg/kg, po; format: ADME, organism-based; parameters: dose 5 mg/kg, route oral; conditions: in vivo; outline: as §1

Tmax [h]	Structure (SMILES)
1.9	N#CC(NCc1cnccc1-c1ccccc1F)c1cc(C(F)(F)F)cc(C(F)(F)F)c1 (racemic)

tested on: not listed separately; assay: AUC (0 to infinity) in Sprague-Dawley rat at 5 mg/kg, po; format: ADME, organism-based; parameters: dose 5 mg/kg, route oral, time infinity; conditions: plasma; outline: as §1

AUC(0-inf) [ng·h/mL]	Structure (SMILES)
55	N#CC(NCc1cnccc1-c1ccccc1F)c1cc(C(F)(F)F)cc(C(F)(F)F)c1 (racemic)
